Results from ChEMBL document CHEMBL5316295, “Systematic Design of Adenosine Analogs as Inhibitors of a Clostridioides difficile-Specific DNA Adenine Methyltransferase Required for Normal Sporulation and Persistence” (J Med Chem, 2023).
Active and inactive are the calls of the source. The rule behind the calls is not given here.

Tests used:
Caulobacter vibrioides = test: Inhibition of Caulobacter vibrioides CcrM using 5'-CGA TTC AAA AAG TCC CAA G-3' and 3'-GCT AAG TTT TTC AGG GTT C-5' as substrate and SAM as cosubstrate at 10 uM incubated for 5 mins
How it was run: (§1)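 Conditions were enzyme 0.1 μM, DNA 5 μM, SAM 30 μM, inhibitor 10 μM, at ~22 °C in 50 mM Tris–HCl pH 7.5, 100 mM NaCl, 1 mM DTT, 0.25% DMSO, run 5 min. Substrate and SAM levels were above K_M.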

[1] = target: DNMT3A-DNMT3L (Mus musculus) (UniProt O88508+Q9CWR8); test: Inhibition of mouse DNMT3A/DNMT3L using 5'-G CATGCGTTCTAATTAGAAUGCATG-3' and 3'-GTA CGS AAG ATT AAT CTT GCG TAC G-5' as substrate and SAM as cosubstrate at 10 uM incubated for 1 hr; assay type: protein-complex assay
Sequence of DNMT3A-DNMT3L (Mus musculus) (Q9CWR8 whole entry, looked up, other chains not shown): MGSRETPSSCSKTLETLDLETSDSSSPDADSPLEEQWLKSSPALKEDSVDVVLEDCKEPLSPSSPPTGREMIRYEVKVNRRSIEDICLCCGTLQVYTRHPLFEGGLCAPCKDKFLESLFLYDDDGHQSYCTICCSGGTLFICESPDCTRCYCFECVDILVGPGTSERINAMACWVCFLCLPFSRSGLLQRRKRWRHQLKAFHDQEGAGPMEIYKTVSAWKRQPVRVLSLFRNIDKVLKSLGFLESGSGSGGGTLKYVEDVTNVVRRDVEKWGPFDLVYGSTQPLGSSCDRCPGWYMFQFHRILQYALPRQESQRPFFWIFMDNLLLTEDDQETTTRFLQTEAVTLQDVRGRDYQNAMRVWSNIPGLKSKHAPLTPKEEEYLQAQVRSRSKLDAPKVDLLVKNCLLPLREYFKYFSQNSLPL
How it was run: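 Dnmt3a-3L (0.5 μM) with 5 μM dsDNA, 25 μM SAM and 10 μM inhibitor in 20 mM Tris pH 7.5, 40 mM NaCl, 4 mM DTT, 20% glycerol, run 1 h at 37 °C.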

[2] = target: T1, Histone-lysine N-methyltransferase EHMT2 (Homo sapiens) (UniProt Q96KQ7); test: Inhibition of human G9a (913 to 1193 residues) expressed in Escherichia coli BL21 (DE3)-gold cells using histone H3 (1 to 21 residues) as substrate and 3H-SAM as cosubstrate at 10 uM pretreated with compound for 20 mins in presence of histone H3 (1 to 21 residues) followed by cosubstrate addition and measured after 1 hr; details: time 80.0 min
T1 sequence (whole entry): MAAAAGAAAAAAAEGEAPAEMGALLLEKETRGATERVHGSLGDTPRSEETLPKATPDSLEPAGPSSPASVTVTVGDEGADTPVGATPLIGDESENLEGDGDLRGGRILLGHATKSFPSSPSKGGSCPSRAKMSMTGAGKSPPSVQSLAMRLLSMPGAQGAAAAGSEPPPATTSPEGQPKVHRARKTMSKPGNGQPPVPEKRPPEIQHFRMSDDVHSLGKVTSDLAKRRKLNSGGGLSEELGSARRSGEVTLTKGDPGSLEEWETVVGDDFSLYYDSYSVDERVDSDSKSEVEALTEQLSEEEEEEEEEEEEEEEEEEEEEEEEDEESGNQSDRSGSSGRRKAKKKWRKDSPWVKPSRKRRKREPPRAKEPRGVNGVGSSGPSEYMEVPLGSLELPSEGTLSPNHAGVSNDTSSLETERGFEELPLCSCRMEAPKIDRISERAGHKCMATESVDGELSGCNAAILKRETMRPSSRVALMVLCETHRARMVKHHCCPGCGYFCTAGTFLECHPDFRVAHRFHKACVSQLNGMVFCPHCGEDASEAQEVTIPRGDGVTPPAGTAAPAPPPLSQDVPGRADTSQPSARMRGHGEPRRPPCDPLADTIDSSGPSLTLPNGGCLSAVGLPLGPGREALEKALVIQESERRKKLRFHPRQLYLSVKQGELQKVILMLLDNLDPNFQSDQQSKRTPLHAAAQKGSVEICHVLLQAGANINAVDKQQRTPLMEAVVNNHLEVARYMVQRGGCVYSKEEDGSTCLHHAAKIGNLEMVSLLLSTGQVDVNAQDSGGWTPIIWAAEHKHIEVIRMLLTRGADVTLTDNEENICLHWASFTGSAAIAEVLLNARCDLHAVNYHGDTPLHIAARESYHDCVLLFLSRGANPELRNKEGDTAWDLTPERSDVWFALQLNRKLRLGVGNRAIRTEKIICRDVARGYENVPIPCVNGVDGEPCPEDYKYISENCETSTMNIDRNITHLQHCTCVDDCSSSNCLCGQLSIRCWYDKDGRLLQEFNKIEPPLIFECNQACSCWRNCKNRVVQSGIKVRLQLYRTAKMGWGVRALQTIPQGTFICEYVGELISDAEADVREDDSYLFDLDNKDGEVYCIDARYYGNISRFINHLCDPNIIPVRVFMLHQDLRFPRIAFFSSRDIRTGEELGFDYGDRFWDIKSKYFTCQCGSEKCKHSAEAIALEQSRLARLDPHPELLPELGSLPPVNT
How it was run: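 Enzymes (DOT1L 1 nM; EZH2, G9a, PRMT1 5 nM) mixed with substrate (0.05 mg/mL oligonucleosomes for DOT1L; 0.05 mg/mL core histone for EZH2; 5 μM H3 1–21 peptide for G9a; 5 μM H4 for PRMT1). Compound (10 μM) added for 20 min at room temperature, then 1 μM ³H-SAM for 1 h at 30 °C; filter-paper read-out. Triplicates, mean ± SD.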

[3] = Binding affinity to Clostridioides difficile-specific DNA adenine methyltransferase by MicroCal PEAQ-ITC instrument analysis
[4] = target: METTL5-TRM112 (Homo sapiens) (UniProt Q9UI30+Q9NRN9); test: Inhibition of human METTL5/TRM112 using 5'-UCG UAA CAA GGU UU-3' as substrate and SAM as cosubstrate at 10 uM incubated for 1 hr; assay type: protein-complex assay
How it was run: (§2)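 Enzyme 0.1 μM with 5 μM RNA, 30 μM SAM and 10 μM inhibitor at ~22 °C in 50 mM Tris–HCl pH 7.5, 100 mM NaCl, 1 mM DTT, 0.25% DMSO. PCIF1 run 15 min with capped RNA; MettL5-Trm112 run 1 h with ssRNA.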

[5] = target: T2, DNA adenine methylase (Escherichia coli K-12) (UniProt P0AEE8); test: Inhibition of Escherichia coli Dam using 5'-CCG CGG ATC CTG CT-3' and 3'-GGC GCC TAG GAC GA-5' as substrate and SAM as cosubstrate at 10 uM incubated for 5 mins; how it was run: as §1
T2 sequence (whole entry): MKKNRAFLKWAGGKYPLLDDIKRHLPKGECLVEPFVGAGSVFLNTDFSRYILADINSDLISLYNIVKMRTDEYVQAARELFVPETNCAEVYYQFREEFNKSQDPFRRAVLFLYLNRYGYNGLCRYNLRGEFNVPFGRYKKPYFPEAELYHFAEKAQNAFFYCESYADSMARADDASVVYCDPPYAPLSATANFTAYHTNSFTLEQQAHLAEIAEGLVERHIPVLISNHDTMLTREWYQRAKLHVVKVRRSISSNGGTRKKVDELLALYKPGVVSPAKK

[6] = target: METTL3/METTL14 (Homo sapiens) (UniProt Q86U44+Q9HCE5); test: Inhibition of human METTL3/METTL14 using 5'-AAC AGA AUG GGA CUG UUC-3' as substrate and SAM as cosubstrate at 10 uM incubated for 15 mins; assay type: protein-complex assay
How it was run: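 Under CamA conditions (100 mM NaCl) the assay ran 15 min with 10 μM inhibitor. An alternative condition used 0.1 μM enzyme, 10 μM ssRNA, 20 μM SAM in 50 mM HEPES pH 7.5, 5 mM NaCl, 1 mM DTT, 0.25% DMSO for 10 min.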

[7] = target: mRNA (2'-O-methyladenosine-N(6)-)-methyltransferase (Homo sapiens) (UniProt Q9H4Z3); test: Inhibition of human PCIF1 using m7GpppAmG as substrate and SAM as cosubstrate at 10 uM incubated for 15 mins; how it was run: as §2
Sequence of mRNA (2'-O-methyladenosine-N(6)-)-methyltransferase (Homo sapiens) (Q9H4Z3 whole entry): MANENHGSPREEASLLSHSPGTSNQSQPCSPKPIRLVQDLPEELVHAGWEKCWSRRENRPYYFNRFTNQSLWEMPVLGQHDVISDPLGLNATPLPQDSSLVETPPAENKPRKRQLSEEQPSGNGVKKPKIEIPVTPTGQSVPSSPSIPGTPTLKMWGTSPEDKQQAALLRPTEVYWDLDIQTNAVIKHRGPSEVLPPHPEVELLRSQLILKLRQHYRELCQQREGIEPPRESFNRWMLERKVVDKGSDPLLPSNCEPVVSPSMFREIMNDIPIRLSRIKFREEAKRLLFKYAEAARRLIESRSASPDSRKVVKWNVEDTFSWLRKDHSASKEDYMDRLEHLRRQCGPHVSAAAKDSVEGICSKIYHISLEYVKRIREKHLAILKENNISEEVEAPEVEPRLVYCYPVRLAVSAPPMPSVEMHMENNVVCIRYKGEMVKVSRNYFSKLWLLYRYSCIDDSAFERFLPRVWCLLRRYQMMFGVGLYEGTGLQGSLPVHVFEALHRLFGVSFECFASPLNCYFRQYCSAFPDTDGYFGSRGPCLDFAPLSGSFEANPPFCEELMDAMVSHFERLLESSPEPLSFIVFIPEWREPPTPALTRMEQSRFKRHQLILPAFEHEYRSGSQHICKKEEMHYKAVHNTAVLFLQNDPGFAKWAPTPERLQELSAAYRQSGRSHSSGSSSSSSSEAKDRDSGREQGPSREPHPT

Structure (SMILES): CC(C)(C)OC(=O)N1CCC(CCCNc2ncnc3c2ncn3[C@@H]2O[C@H](CO)[C@@H](O)[C@H]2O)CC1
- inhibition (Caulobacter vibrioides): inactive
- inhibition [1]: inactive
- inhibition [2]: inactive
- Kd [3]: 140 nM
- inhibition [4]: inactive
- inhibition [5]: inactive
- inhibition [6]: inactive
- inhibition [7]: inactive

Structure (SMILES): CC(C)(C)OC(=O)N1CCC(CCNc2ncnc3c2ncn3[C@@H]2O[C@H](CO)[C@@H](O)[C@H]2O)CC1
- inhibition (Caulobacter vibrioides): inactive
- inhibition [1]: inactive
- inhibition [2]: inactive
- Kd [3]: 140 nM
- inhibition [4]: inactive
- inhibition [5]: inactive
- inhibition [6]: inactive
- inhibition [7]: inactive

Structure (SMILES): OC[C@H]1O[C@@H](n2cnc3c(NCCCc4ccc(O)cc4)ncnc32)[C@H](O)[C@@H]1O
- inhibition (Caulobacter vibrioides): inactive
- inhibition [1]: inactive
- inhibition [2]: inactive
- Kd [3]: 230 nM
- inhibition [4]: inactive
- inhibition [5]: inactive
- inhibition [6]: inactive
- inhibition [7]: inactive
